Experimental data from ChEMBL document CHEMBL3804800, “(E)-3-Heteroarylidenechroman-4-ones as potent and selective monoamine oxidase-B inhibitors” (Eur J Med Chem, 2016).

Assays:
[1] = target: T1, Amine oxidase [flavin-containing] B (Homo sapiens, UniProt P27338); assay: biochemical; type: cell-based, BTI-TN-5B1-4
T1 sequence (P27338 whole entry): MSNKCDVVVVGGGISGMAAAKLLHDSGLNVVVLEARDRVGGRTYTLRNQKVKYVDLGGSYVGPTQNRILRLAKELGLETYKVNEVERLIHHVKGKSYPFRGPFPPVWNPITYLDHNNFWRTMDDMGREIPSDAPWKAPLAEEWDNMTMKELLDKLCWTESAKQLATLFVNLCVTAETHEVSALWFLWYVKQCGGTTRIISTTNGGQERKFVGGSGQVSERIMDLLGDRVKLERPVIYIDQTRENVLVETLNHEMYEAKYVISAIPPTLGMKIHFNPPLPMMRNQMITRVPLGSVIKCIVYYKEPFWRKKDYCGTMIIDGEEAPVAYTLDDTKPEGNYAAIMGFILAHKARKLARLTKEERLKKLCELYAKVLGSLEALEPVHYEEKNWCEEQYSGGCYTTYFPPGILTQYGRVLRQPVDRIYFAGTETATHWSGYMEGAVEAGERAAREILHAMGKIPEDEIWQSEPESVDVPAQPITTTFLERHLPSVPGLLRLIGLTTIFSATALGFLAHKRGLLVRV

[2] = target: T2, Amine oxidase [flavin-containing] A (Homo sapiens, UniProt P21397); assay: Inhibition of human recombinant microsomal MAO-A expressed in baculovirus infected BTI-TN-5B1-4 cells using p-tyramine as substrate assessed as reduction in H2O2 production at 100 uM preincubated for 15 mins followed by substrate addition measured for 15 mins Amplex red dye based fluorimetric method relative to control; settings: for inhibition (INH): human, bti-tn-5b1-4, 0.25 h, 100 µM; for inhibition at 100 µM: BTI-TN-5B1-4, human, 0.25 h
T2 sequence (P21397 whole entry): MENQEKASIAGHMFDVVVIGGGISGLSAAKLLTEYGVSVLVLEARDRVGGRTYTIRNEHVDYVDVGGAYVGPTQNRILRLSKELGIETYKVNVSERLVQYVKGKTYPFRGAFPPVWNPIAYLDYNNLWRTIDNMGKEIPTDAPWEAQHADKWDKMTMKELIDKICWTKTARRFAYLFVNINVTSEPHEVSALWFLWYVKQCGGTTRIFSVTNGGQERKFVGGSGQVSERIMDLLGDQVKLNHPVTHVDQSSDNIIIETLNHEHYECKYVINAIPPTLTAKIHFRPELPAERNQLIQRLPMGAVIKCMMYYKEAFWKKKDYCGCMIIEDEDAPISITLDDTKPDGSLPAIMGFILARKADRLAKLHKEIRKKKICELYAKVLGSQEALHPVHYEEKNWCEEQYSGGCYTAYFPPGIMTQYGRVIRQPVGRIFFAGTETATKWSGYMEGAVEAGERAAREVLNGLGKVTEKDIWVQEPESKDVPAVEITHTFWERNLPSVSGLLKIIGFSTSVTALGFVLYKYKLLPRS
Method in brief: (§1)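 Microsomal hMAO-A or hMAO-B from baculovirus-infected BTI-TN-5B1-4 insect cells. Activity read as H2O2 formed from p-tyramine, detected by Amplex Red resorufin fluorescence. Test compounds were checked for direct reaction with Amplex Red. Highest concentration tested was 100 μM for some compounds and 1 mM for others. Mean ± S.E.M. from five experiments.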

[3] = Selectivity index, ratio of IC50 for human recombinant microsomal MAO-A expressed in baculovirus infected BTI-TN-5B1-4 cells to IC50 for human recombinant microsomal MAO-B expressed in baculovirus infected BTI-TN-5B1-4 cells
[4] = target: T1, Amine oxidase [flavin-containing] B; assay: Reversible inhibition of human recombinant microsomal MAO-B expressed in baculovirus infected BTI-TN-5B1-4 cells at 10 times IC50 using p-tyramine as substrate assessed as reduction in H2O2 production preincubated for 30 mins followed by substrate addition for 15 mins followed by compound dilution by Amplex red dye based fluorimetric method; settings: bti-tn-5b1-4, 0.25 h
Method in brief: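 Dilution method. […] The mixture was then diluted 100-fold into buffer containing Amplex Red, horseradish peroxidase and p-tyramine, and the reaction was monitored for 15 min. Slope was compared with a control preincubated and diluted without inhibitor.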

[5] = target: T1, Amine oxidase [flavin-containing] B; assay: Inhibition of human recombinant microsomal MAO-B expressed in baculovirus infected BTI-TN-5B1-4 cells using p-tyramine as substrate assessed as reduction in H2O2 production at 1 mM preincubated for 15 mins followed by substrate addition measured for 15 mins Amplex red dye based fluorimetric method; settings: bti-tn-5b1-4, 0.25 h, 1000 µM
Method in brief: as §1

Compound	IC50 [1]	inhibition (INH) [2]	Ratio IC50 [3]	inhibition at 100 µM [2]	inhibition (INH) [4]	inhibition (INH) [5]
O=C1/C(=C/c2ccccn2)COc2ccccc21	2.94 µM	Not Active	> 34			
COc1ccc2c(c1)OC/C(=C\c1c[nH]cn1)C2=O	10.6 µM		9.4	40%		
O=C1/C(=C/c2c[nH]cn2)COc2cc(Cl)cc(Cl)c21	10.2 µM		9.8	40%		
O=C1/C(=C/c2ccc[nH]2)COc2ccccc21	13.8 µM		7.3	40%		
O=C1/C(=C/c2ccsc2)COc2ccccc21	1.73 µM		58	40%		
CN(C)c1ncc(/C=C2\COc3cc(Cl)cc(Cl)c3C2=O)cn1	0.0106 µM	Not Active	> 9450		Active	
COc1ccc2c(c1)OC/C(=C\c1cnc(N(C)C)nc1)C2=O	10.4 µM	Not Active	> 9.6			
O=C1/C(=C/c2cccnc2)COc2ccccc21	8.23 µM	Not Active	> 12			
O=C1/C(=C/c2c[nH]c3ccccc23)COc2ccccc21	0.181 µM		551	40%		
CN(C)c1ccc(/C=C2\COc3ccccc3C2=O)cn1	0.213 µM	Not Active	> 469			
O=C1/C(=C/c2cccs2)COc2ccccc21	1.13 µM		88	40%		
O=C1/C(=C/c2ccco2)COc2ccccc21	3.77 µM		27	40%		
O=C1Nc2ccccc2C1=O [ISATIN]		Not Active				
O=C(NCCN1CCOCC1)c1ccc(Cl)cc1 [MOCLOBEMIDE]						Not Active
CN(C)c1ccc(/C=C2\COc3cc(Cl)cc(Cl)c3C2=O)cn1	10.5 µM		9.5	40%		
O=C1/C(=C/c2ccncc2)COc2ccccc21	12.4 µM	Not Active	> 8			
CN(C)c1ncc(/C=C2\COc3ccccc3C2=O)cn1	0.241 µM	Not Active	> 415			
Nc1ccc(/C=C2\COc3ccccc3C2=O)cn1	2.39 µM	Not Active	> 42			
O=C1/C(=C/c2c[nH]cn2)COc2ccccc21	20.2 µM		5	40%		
Nc1ncc(/C=C2\COc3ccccc3C2=O)cn1	18.3 µM	Not Active	> 5.5			
